Values after ≈ are worked out from the molar mass of the structure shown.
Experiments:
[1] = test system: Streptococcus pneumoniae; test: Antibacterial activity against Streptococcus pneumoniae ATCC 49619 after 20 hrs by CLSI based-broth microdilution method; type: functional
Method in brief: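 Streptococci tested in Brain Heart Infusion broth. Two-fold dilutions from 256 to 0.5 μg/mL, inoculum approx. 5 × 10^5 CFU/mL. Incubated 20 h at 37 °C. MIC is the lowest concentration without visible growth.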

[2] = test system: Staphylococcus aureus; test: Antibacterial activity against Staphylococcus aureus ATCC 25923 after 20 hrs by CLSI based-broth microdilution method; type: functional
Method in brief: (§1)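 Broth microdilution in cation-adjusted Mueller-Hinton broth. Two-fold serial dilutions from 256 μg/mL down to 0.5 μg/mL. Inoculum approx. 5 × 10^5 CFU/mL. Incubated 20 h at 37 °C. MIC taken as the lowest concentration with no observable growth.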

[3] = test system: Staphylococcus aureus; test: Antibacterial activity against Staphylococcus aureus ATCC 29213 after 20 hrs by CLSI based-broth microdilution method; type: functional; method in brief: as §1
[4] = test system: Clostridioides difficile; test: Antibacterial activity against Clostridium difficile ATCC 9689 assessed as reduction in bacterial toxin A production at sub-inhibitory concentration incubated for 48 hrs under anaerobic condition by ELISA; type: functional, organism-based; conditions: ATCC 9689 = DSM 1296
Method in brief: (§2)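 Incubated anaerobically at 37 °C for 48 h. Supernatants cleared at 10,000 × g for 2 min. TcdA and TcdB quantified by commercial ELISA, normalized to drug-free control. Duplicate, with technical and biological repeats.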

[5] = test system: Clostridioides difficile; test: Antibacterial activity against Clostridium difficile ATCC 9689 assessed as reduction in bacterial toxin B production at sub-inhibitory concentration incubated for 48 hrs under anaerobic condition by ELISA; type: functional, organism-based; conditions: ATCC 9689 = DSM 1296; method in brief: as §2
[6] = test system: Clostridioides difficile; test: Antibacterial activity against Clostridium difficile ribotype 002 assessed as reduction in bacterial toxin A production at sub-inhibitory concentration incubated for 48 hrs under anaerobic condition by ELISA; type: functional, organism-based; method in brief: as §2
[7] = test system: Clostridioides difficile; test: Antibacterial activity against Clostridium difficile ribotype 002 assessed as reduction in bacterial toxin B production at sub-inhibitory concentration incubated for 48 hrs under anaerobic condition by ELISA; type: functional, organism-based; method in brief: as §2
[8] = test system: Clostridioides difficile; test: Antibacterial activity against Clostridium difficile ribotype 027 assessed as reduction in bacterial toxin A production at sub-inhibitory concentration incubated for 48 hrs under anaerobic condition by ELISA; type: functional, organism-based; method in brief: as §2
[9] = test system: Clostridioides difficile; test: Antibacterial activity against Clostridium difficile ribotype 027 assessed as reduction in bacterial toxin B production at sub-inhibitory concentration incubated for 48 hrs under anaerobic condition by ELISA; type: functional, organism-based; method in brief: as §2

Compound | MIC [1] | MIC [2] | MIC [3] | further results
COc1ccc(C(=O)O)c(C(=O)c2ccc(Sc3ccc(Cl)c(Cl)c3)c([N+](=O)[O-])c2)c1 | 8 µg/mL (≈ 16.7 µM) | 16 µg/mL (≈ 33.5 µM) | 8 µg/mL (≈ 16.7 µM) | 
Nc1ccccc1Sc1ccc(C(=O)c2ccccc2C(=O)O)cc1[N+](=O)[O-] | 256 µg/mL (≈ 649 µM) |  |  | 
O=C(O)c1ccc(Cl)cc1Cc1ccc(Sc2ccc(Cl)c(Cl)c2)c([N+](=O)[O-])c1 | 2 µg/mL (≈ 4.27 µM) | 8 µg/mL (≈ 17.1 µM) | 8 µg/mL (≈ 17.1 µM) | 
O=C(O)c1cc(Cl)ccc1C(=O)c1ccc(Sc2ccc(Cl)c(Cl)c2)c([N+](=O)[O-])c1 | 8 µg/mL (≈ 16.6 µM) | 8 µg/mL (≈ 16.6 µM) | 4 µg/mL (≈ 8.29 µM) | 
COc1ccc(C(=O)O)c(Cc2ccc(Sc3ccc(Cl)c(Cl)c3)c([N+](=O)[O-])c2)c1 | 8 µg/mL (≈ 17.2 µM) | 16 µg/mL (≈ 34.5 µM) | 8 µg/mL (≈ 17.2 µM) | 
O=C(O)c1ccccc1Cc1ccc(Sc2ccc(Cl)c(Cl)c2)c([N+](=O)[O-])c1 | 16 µg/mL (≈ 36.8 µM) | 16 µg/mL (≈ 36.8 µM) | 16 µg/mL (≈ 36.8 µM) | 
O=C(O)c1cc(C(F)(F)F)ccc1C(=O)c1ccc(Sc2ccc(Cl)c(Cl)c2)c([N+](=O)[O-])c1 | 4 µg/mL (≈ 7.75 µM) | 16 µg/mL (≈ 31 µM) | 8 µg/mL (≈ 15.5 µM) | 
O=C(O)c1ccc(F)cc1C(=O)c1ccc(Sc2ccc(Cl)c(Cl)c2)c([N+](=O)[O-])c1 | 8 µg/mL (≈ 17.2 µM) | 16 µg/mL (≈ 34.3 µM) | 8 µg/mL (≈ 17.2 µM) | 
O=C(O)c1cccc(Cc2ccc(Sc3ccc(Cl)c(Cl)c3)c([N+](=O)[O-])c2)c1 | > 256 µg/mL | > 256 µg/mL | > 256 µg/mL | 
CCc1c(Cl)c(O)c(Cl)c(O)c1C(=O)O[C@H]1[C@H](O)[C@H](OC)[C@H](OC/C2=C\C=C\C[C@H](O)/C(C)=C/[C@H](CC)[C@@H](O[C@@H]3OC(C)(C)[C@@H](OC(=O)C(C)C)[C@H](O)[C@@H]3O)/C(C)=C/C(C)=C/C[C@@H]([C@@H](C)O)OC2=O)O[C@@H]1C |  |  |  | Activity [4]: Dose-dependent effect; Activity [5]: Dose-dependent effect; Activity [6]: Dose-dependent effect; Activity [7]: Dose-dependent effect; Activity [8]: Dose-dependent effect; Activity [9]: Dose-dependent effect
O=C(O)c1ccc(C(F)(F)F)cc1Cc1ccc(Sc2ccc(Cl)c(Cl)c2)c([N+](=O)[O-])c1 | 1 µg/mL (≈ 1.99 µM) |  |  | 
Cc1ccc(C(=O)O)c(Cc2ccc(Sc3ccc(Cl)c(Cl)c3)c([N+](=O)[O-])c2)c1 | 4 µg/mL (≈ 8.92 µM) | 4 µg/mL (≈ 8.92 µM) | 4 µg/mL (≈ 8.92 µM) | 

From ChEMBL document CHEMBL4706572, “Benzyl and benzoyl benzoic acid inhibitors of bacterial RNA polymerase-sigma factor interaction” (Eur J Med Chem, 2020)
